Measurements gathered from unrelated publications.
Lines come from different studies, so protocols differ.
Target: Serine/threonine-protein kinase Chk1 (CHEK1, Homo sapiens, UniProt O14757)
Sequence (O14757 1-476, as in one of the studies): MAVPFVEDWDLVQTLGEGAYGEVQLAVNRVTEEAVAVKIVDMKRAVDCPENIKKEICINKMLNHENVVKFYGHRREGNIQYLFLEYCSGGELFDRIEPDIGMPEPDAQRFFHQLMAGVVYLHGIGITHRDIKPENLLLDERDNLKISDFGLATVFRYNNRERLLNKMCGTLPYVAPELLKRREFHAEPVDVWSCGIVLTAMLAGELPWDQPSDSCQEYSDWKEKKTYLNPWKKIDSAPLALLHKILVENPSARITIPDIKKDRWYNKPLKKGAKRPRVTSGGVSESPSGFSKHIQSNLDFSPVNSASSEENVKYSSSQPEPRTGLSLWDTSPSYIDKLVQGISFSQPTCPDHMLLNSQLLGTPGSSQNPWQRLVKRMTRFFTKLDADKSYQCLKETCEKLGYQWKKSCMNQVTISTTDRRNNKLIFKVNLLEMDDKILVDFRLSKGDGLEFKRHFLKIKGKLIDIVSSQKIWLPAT

O=C(NCCCC1CCCCC1)c1ccc(CNC(=O)c2cnn(-c3ccccc3)c2C(F)(F)F)cc1 gave a remaining binding of 100% (cell-free assay, competition with immobilised ligand; 0.1 µM).
With CC1CCCN1c1nccc(-c2cnn3ncccc23)n1 (centres unmarked) the remaining binding was 99% (binding; 1 µM).
CC(=O)Nc1c(C(C)=O)c(=O)n(C)c2nc(-c3ccc(Cl)cc3Cl)c(-c3ccc(Cl)cc3)cc12 gave a remaining binding of 100% (cell-free assay, competition with immobilised ligand; 1 µM).
c1cnn2ncc(-c3ccnc(N4CCC45COC5)n3)c2c1 has a remaining binding of 89% (binding; 1 µM).
COc1cnc(Nc2cccc(S(N)(=O)=O)c2)nc1N1CCN(c2ccccc2)C(=O)C1 gave a remaining binding of 100% (binding, competition with immobilised ligand; 1 µM).
FC(F)(F)Oc1cccc(-c2cnc3ccc(-c4ccncc4)nn23)c1 has a remaining binding of 100% (cell-free assay, competition with immobilised ligand; 5 µM).
FC(F)(F)c1ccc2c(c1)nc(-c1cccnc1)n2C1CC1 has a remaining binding of 100% (cell-free assay, competition with immobilised ligand; 1 µM).
The remaining binding of O=C(c1ccc(Nc2ncc(Cl)c(-c3ccc(Cl)s3)n2)cc1)N1CCC(N2CCCC2)CC1 is reported as 37% (binding, competition with immobilised ligand; 1 µM).
The remaining binding of C[C@@H]1CCN(c2nccc(-c3cnn4ncccc34)n2)C1 is reported as 100% (binding; 1 µM).
The remaining binding of C[C@@H]1CN(c2ccc3ncc(-c4ccc5[nH]nc(C6CC6)c5c4)n3n2)C[C@H](C)O1 is reported as 91% (binding, competition with immobilised ligand; 50 nM).
For CN(C)c1nccc(-c2cnn3ncccc23)n1, the remaining binding was 100% (binding; 1 µM).
The remaining binding of CC(C)CC(=O)N1CCc2nc(-c3ccc(Br)cc3)nc(N(C)Cc3ccccc3)c2C1 is reported as 100% (cell-free assay, competition with immobilised ligand; 0.1 µM).
For N#Cc1ccccc1CSc1nnc2c(n1)[nH]c1ccccc12, the remaining binding was 87% (binding, competition with immobilised ligand; 10 µM).
F[C@@H]1CCN(c2nccc(-c3cnn4ncccc34)n2)C1 gave a remaining binding of 92% (binding; 1 µM).
Cc1cnc(Nc2ccc(C(=O)N3CCC(N4CCCC4)CC3)cc2)nc1-c1cc2ccccc2s1 gave a remaining binding of 33% (binding, competition with immobilised ligand; 1 µM).
Cc1cc(-n2nc(Cc3cc(F)cc(C(F)(F)F)c3)nc2C)ccc1C(N)=O has a remaining binding of 100% (cell-free assay, competition with immobilised ligand; 1 µM).
O=C(NCC1CCOCC1)c1n[nH]cc1NC(=O)c1c(F)cccc1F has a remaining binding of 100% (binding, competition with immobilised ligand; 1 µM).
O=C(c1ccc(Nc2ncc(Cl)c(-c3cc4ccccc4s3)n2)cc1)N1CCC(N2CCCC2)CC1 gave a remaining binding of 54% (binding, competition with immobilised ligand; 1 µM).
With CNC(=O)[C@@H]1CC[C@@H](n2c(-c3ccc4cnccc4c3)nc3ccc(C(=O)NCc4cccc(C(N)=O)c4)cc32)C1 the remaining binding was 100% (binding, competition with immobilised ligand; 1 µM).
The remaining binding of Cc1cc(C)c(-n2ccn3nc(-c4cccnc4)cc23)cc1NC(=O)c1cc(C#N)cc(S(F)(F)(F)(F)F)c1 is reported as 86% (cell-free assay, competition with immobilised ligand; 0.1 µM).
With COc1ccnn2ncc(-c3ccnc(N(C)C)n3)c12 the remaining binding was 94% (binding; 1 µM).
The remaining binding of CN(C)C(=O)Cn1cc(-c2nc([C@@](C)(c3ccc(-c4cnc(N)nc4)cc3)C3CC3)no2)cn1 is reported as 85% (cell-free assay, competition with immobilised ligand; 1 µM).
For N[C@H]1CCN(c2nccc(-c3cnn4ncccc34)n2)C1, the remaining binding was 100% (binding; 1 µM).
